For data set [1], the target named is ATP-dependent translocase ABCB1 (Homo sapiens, UniProt P08183). Put plainly: Inhibition of P-glycoprotein-mediated rhodamine 123 uptake expressed in multidrug-resistant human K562/A02 cells assessed as fluorescence activity ratio at 10 uM after 72 hrs by flow cytometry relative to untreated control. The class given is cell-based. The note with it: k562/a02, 72 h. In outline:
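Rh123 accumulation in P-gp-overexpressing K562/A02 cells with compound at 10 µM. FAR is the ratio of mean Rh123 fluorescence intensity in treated versus untreated cells. VRP served as positive control.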
(Flow cytometry measures light scatter and fluorescence of single cells or particles in a stream.)

Data set [2] is described as follows: Antiproliferative activity against multidrug-resistant human K562/A02 cells overexpressing p-glycoprotein after 72 hrs by MTS assay. Type of data set: functional, cell-based. To be noted: K562/A02, 72 h. The procedure, abridged:
(§1)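 Growth inhibition of parental K562 and drug-resistant K562/A02 leukemia cells, measured by MTS after 72 h exposure. IC50 is the concentration giving a 50% drop in cell growth. Values are means of three experiments. ADR served as positive control.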
Background: Tetrazolium assays rely on reduction of a dye to a coloured formazan, in cell work by metabolically active cells.

The subject of data set [3] is K562. Put plainly: Antiproliferative activity against human K562 cells after 72 hrs by MTS assay. The note with it: K562, 72 h. Type of data set: functional, cell-based. The procedure, abridged:
as §1

Data set [4] deals with K562/A02. Put plainly: Survival of human K562/A02 cells in presence of adriamycin at 10 uM after 72 hrs by MTS assay.
The subject of data set [5] is K562/A02. Put plainly: Survival of human K562/A02 cells in presence of adriamycin at 5 uM after 72 hrs by MTS assay.
Data set [6] deals with K562. Put plainly: Potentiation of adriamycin-induced cytotoxicity in human K562 cells after 72 hrs by MTS assay. The class given is functional, cell-based. In outline: (§2)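 Chemosensitization was tested by co-treating K562/A02 cells with 2 µM ADR or K562 cells with 0.04 µM ADR, plus compound at 2.5, 5 or 10 µM, for 72 h. Survival was read by MTS and compared with ADR alone. VRP served as positive control.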

Data set [7] has as its system K562/A02. The experiment in a line: Inhibition of Pgp-mediated adriamycin efflux in multidrug-resistance human K562/A02 cells assessed as increase in intracellular accumulation of adriamycin after 60 mins by FACS flow cytometry. The class given is cell-based. The procedure, abridged: (§3)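 K562/A02 cells were incubated with 0.5 µM Rh123 or 0.5 µM ADR, with or without 0.33, 3.3 or 10 µM compound, at 37 °C for 30 min. K562 cells received dye only. Cells were washed twice in PBS, resuspended in medium and left 60 min at 37 °C for efflux. Read-out was fluorescence microscopy or flow cytometry (ex/em 488/520 nm Rh123; 488/570 nm ADR). Vehicle was 0.1% DMSO.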

Data set [8] deals with K562/A02. The experiment in a line: Inhibition of Pgp-mediated multidrug-resistance in human K562/A02 cells assessed as potentiation of adriamycin-induced cytotoxicity after 72 hrs by MTS assay. The class given is cell-based. In outline: as §2
The test system of data set [9] is K562/A02. Put plainly: Inhibition of Pgp-mediated rhodamine-123 efflux in multidrug-resistance human K562/A02 cells assessed as increase in intracellular accumulation of rhodamine-123 after 60 mins by fluorescence microscopic analysis. The class given is cell-based. The procedure, abridged:
as §3

Data set [10] relates to K562/A02. Put plainly: Survival of human K562/A02 cells in presence of adriamycin at 2.5 uM after 72 hrs by MTS assay.

In general, IC50 refers to the concentration needed to halve the response being measured. High values mean a need for much substance, low ones inhibition by little substance.

Molecules are shown by their SMILES. Active and inactive are the calls of the source. The rule behind the calls is not given here. A value given as a limit tells only on which side of the number the result lay.

Chain of ATP-dependent translocase ABCB1 (P08183 whole entry): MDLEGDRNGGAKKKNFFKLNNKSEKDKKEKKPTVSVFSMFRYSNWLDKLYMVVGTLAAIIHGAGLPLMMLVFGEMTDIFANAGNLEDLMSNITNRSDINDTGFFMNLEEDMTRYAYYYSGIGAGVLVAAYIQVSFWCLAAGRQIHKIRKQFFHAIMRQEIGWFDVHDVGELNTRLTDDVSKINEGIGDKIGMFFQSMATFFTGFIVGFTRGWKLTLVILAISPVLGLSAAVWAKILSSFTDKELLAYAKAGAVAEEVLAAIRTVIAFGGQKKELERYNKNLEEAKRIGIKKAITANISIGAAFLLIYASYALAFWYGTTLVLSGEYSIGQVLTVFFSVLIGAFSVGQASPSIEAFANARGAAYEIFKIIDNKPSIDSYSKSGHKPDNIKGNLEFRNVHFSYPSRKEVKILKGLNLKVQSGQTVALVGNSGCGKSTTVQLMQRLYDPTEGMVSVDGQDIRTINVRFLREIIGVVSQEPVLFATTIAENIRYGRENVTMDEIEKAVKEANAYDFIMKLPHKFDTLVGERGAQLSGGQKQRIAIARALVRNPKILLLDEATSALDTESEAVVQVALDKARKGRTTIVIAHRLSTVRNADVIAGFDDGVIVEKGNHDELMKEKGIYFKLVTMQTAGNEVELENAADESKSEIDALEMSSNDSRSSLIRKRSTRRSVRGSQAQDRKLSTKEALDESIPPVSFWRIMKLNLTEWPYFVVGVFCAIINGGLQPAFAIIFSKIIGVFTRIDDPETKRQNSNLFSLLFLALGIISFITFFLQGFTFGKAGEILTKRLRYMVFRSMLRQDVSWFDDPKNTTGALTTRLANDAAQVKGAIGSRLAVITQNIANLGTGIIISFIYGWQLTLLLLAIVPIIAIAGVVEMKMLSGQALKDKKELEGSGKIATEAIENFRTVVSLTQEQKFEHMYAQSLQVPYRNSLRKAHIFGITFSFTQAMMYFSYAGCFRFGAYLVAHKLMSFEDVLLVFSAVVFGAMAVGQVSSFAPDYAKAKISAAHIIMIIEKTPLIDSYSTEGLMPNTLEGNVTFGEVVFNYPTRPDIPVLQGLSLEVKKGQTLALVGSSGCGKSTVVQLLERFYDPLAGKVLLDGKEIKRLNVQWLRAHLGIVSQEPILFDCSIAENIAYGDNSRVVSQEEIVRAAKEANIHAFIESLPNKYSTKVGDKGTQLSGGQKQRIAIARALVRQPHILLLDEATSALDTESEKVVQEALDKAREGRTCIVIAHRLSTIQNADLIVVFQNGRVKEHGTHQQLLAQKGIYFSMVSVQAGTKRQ

Take `COc1ccc(CCN(C)CCCC(C#N)(c2ccc(OC)c(OC)c2)C(C)C)cc1OC` (configuration not stated) [VERAPAMIL]: the Ratio in data set [1] is listed as 4.16.
In the case of `COc1cc2c(c3c1OCO3)-c1c(cc(OC)c3c1OCO3)C(=O)N(CCN1CCOCC1)C2`, the IC50 in data set [2] and in data set [3] was over 100 µM throughout. For the same molecule, the Ratio in [1] is on record as 3.23.
For `CCCN(CCC)CCN1Cc2cc(OC)c3c(c2-c2c(cc(OC)c4c2OCO4)C1=O)OCO3`, the concentration for half-maximal inhibition (IC50) in data set [2] and in data set [3] was over 100 µM each time. The Ratio in data set [1] worked out at 2.84.
Regarding `COc1cc2c(c3c1OCO3)-c1c(cc(OC)c3c1OCO3)C(=O)N(CCN1CCCC1)C2`, the IC50 in [2] and in data set [3] was over 100 µM throughout. In addition, the Ratio in data set [1] was 1.65.
In the case of `COc1cc2c(c3c1OCO3)-c1c(cc(OC)c3c1OCO3)C(=O)N(CCN1CCCCC1)C2`, the half-maximal inhibitory concentration (IC50) was 91.1 µM in [2] and 90 µM in data set [3]. In data set [1], the Ratio was 3.46.
Regarding `COc1cc2c(c3c1OCO3)-c1c(cc(OC)c3c1OCO3)C(=O)N(CCN1CCN(Cc3ccccc3)CC1)C2`, the values for the survival rate in [4], in data set [5] and in [10] were 7.5%, 19.9% and 33.9%, respectively. The outcome in data set [6] was inactive. The inhibition result in data set [7], in data set [8] and in data set [9] was “Dose-dependent effect” throughout. The IC50 in data set [2] was found to be 56.3 µM; in [3] it was 49.2 µM. In addition, in [1], the Ratio was determined as 14.11.
Regarding `COc1cc2c(c3c1OCO3)-c1c(cc(OC)c3c1OCO3)C(=O)N(CCN1CCN(C)CC1)C2`, the half-inhibitory concentration (IC50) in data set [2] and in [3] was over 100 µM each time. In addition, the Ratio in data set [1] came out at 1.03.
In the case of `CCN(CC)CCN1Cc2cc(OC)c3c(c2-c2c(cc(OC)c4c2OCO4)C1=O)OCO3`, the 50% inhibitory concentration (IC50) in data set [2] stood at 94.8 µM; in data set [3] it was 62.4 µM. The Ratio in data set [1] was 2.57.
The matching figures for `COc1cc2c(c3c1OCO3)-c1c(cc(OC)c3c1OCO3)C(=O)N(CCN(C)C)C2`: over 100 µM, over 100 µM and 1.44.

Source of the values: ChEMBL document CHEMBL2046297, “Synthesis and evaluation of substituted dibenzo[c,e]azepine-5-ones as P-glycoprotein-mediated multidrug resistance reversal agents” (Bioorg Med Chem Lett, 2012).
